Published values collected from several papers.
Target: Cyclin-dependent kinase 14 (CDK14, Homo sapiens, UniProt O94921)

Compound	observed	technique	concentration	remaining binding [%]
N[C@@H]1CCN(c2nccc(-c3cnn4ncccc34)n2)C1	binding	–	1 µM	100
CS(=O)(=O)c1cc(C2(NC(=O)c3cncc4c3cnn4-c3ccc(F)cc3)CC2)ccn1	cell-free assay	competition with immobilised ligand	1 µM	100
Nc1ncc2c(n1)-c1c([nH]c3ccc(C#CC4CC4)cc13)CCCC2	binding	competition with immobilised ligand	1 µM	88
COc1cnc(Nc2cccc(S(N)(=O)=O)c2)nc1N1CCN(c2ccccc2)C(=O)C1	binding	competition with immobilised ligand	1 µM	100
O=C(NCC1CCOCC1)c1n[nH]cc1NC(=O)c1c(F)cccc1F	binding	competition with immobilised ligand	1 µM	79
O=C(NCCCN1CCOCC1)c1ccc(Nc2ncc(Cl)c(-c3ccc(Cl)s3)n2)cc1	binding	competition with immobilised ligand	1 µM	37
CNCc1ccccc1-c1csc([C@H](C)Nc2nc(C)nc3cc(OC)c(OC)cc23)c1	cell-free assay	competition with immobilised ligand	1 µM	100
O=C(c1ccc(Nc2nccc(-c3cc4ccccc4s3)n2)cc1)N1CCC(N2CCCC2)CC1	binding	competition with immobilised ligand	1 µM	100
F[C@@H]1CCN(c2nccc(-c3cnn4ncccc34)n2)C1	binding	–	1 µM	100
Cc1nc(C2CCN(C(=O)c3ccc(OC(F)(F)F)cc3N)CC2)c2ncc(N3CCN(C)CC3)cc2n1	cell-free assay	competition with immobilised ligand	1 µM	100
O=C(NCCCN1CCOCC1)c1ccc(Nc2nccc(-c3cc4ccccc4s3)n2)cc1	binding	competition with immobilised ligand	1 µM	100
C[C@@H]1CCN(c2nccc(-c3cnn4ncccc34)n2)C1	binding	–	1 µM	100
CCOC(=O)c1cc2cc(-c3cc(C(=O)NCc4ccc(C(=O)O)cc4)nn3C)ccc2[nH]1	cell-free assay	competition with immobilised ligand	0.1 µM	100
CCN1CCN(Cc2ccc(C(=O)Nc3ccc(C)c(Oc4ccc5c(c4)CC(=O)N5)c3)cc2C(F)(F)F)CC1	binding	competition with immobilised ligand	1 µM	100
FC(F)(F)Oc1cccc(-c2cnc3ccc(-c4ccncc4)nn23)c1	cell-free assay	competition with immobilised ligand	5 µM	68
Cc1cc(C)c(-n2ccn3nc(-c4cccnc4)cc23)cc1NC(=O)c1cc(C#N)cc(S(F)(F)(F)(F)F)c1	cell-free assay	competition with immobilised ligand	0.1 µM	100
Cc1cnn2ncc(-c3ccnc(N(C)C)n3)c2c1	binding	–	1 µM	91
CC(=O)N1CCC(c2ccc(C(=O)NC3=NCCN3)cc2C(F)(F)F)CC1	cell-free assay	competition with immobilised ligand	1 µM	100
CN(c1nccc(-c2cnn3ncccc23)n1)C1CC1	binding	–	1 µM	100
